Reference: ChEMBL document CHEMBL4622925, “N1-Substituted benzimidazole scaffold for farnesoid X receptor (FXR) agonists accompanying prominent selectivity against vitamin D receptor (VDR)” (Bioorg Med Chem, 2020)
Values belong to the molecule of their own block, whether it stands above or below them.

Experiments:
Huh-7 = experiment: Cytotoxicity against human HuH7 cells assessed as cell viability by MTT assay; type: cell-based
HEK-293T = experiment: Cytotoxicity against human HEK293T cells assessed as cell viability by MTT assay; type: cell-based
Vitamin D3 receptor = target: T1, Vitamin D3 receptor (Homo sapiens, UniProt P11473); experiment: Antagonist activity at human VDR transfected in HEK293T cells measured after 24 hrs by luciferase reporter gene assay; type: cell-based, HEK-293T
T1 sequence (P11473 whole entry): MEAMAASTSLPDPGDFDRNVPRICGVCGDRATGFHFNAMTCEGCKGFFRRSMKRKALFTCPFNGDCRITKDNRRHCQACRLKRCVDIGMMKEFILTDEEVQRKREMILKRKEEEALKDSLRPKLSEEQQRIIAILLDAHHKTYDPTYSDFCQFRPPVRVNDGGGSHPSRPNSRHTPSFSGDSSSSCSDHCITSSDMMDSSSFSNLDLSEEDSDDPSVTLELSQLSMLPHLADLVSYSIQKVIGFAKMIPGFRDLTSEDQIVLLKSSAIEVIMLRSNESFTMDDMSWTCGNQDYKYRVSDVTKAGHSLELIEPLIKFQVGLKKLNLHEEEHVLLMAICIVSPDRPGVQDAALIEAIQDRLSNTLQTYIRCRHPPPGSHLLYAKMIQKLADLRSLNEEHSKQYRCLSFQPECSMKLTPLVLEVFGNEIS

Bile acid receptor [1] = target: T2, Bile acid receptor (Homo sapiens, UniProt Q96RI1); experiment: Agonist activity at GST-fused FXR-LBD (unknown origin) incubated with Fluorecein-SRC2-2 coactivator peptide as substrate by TR-FRET assay
T2 sequence (Q96RI1 whole entry): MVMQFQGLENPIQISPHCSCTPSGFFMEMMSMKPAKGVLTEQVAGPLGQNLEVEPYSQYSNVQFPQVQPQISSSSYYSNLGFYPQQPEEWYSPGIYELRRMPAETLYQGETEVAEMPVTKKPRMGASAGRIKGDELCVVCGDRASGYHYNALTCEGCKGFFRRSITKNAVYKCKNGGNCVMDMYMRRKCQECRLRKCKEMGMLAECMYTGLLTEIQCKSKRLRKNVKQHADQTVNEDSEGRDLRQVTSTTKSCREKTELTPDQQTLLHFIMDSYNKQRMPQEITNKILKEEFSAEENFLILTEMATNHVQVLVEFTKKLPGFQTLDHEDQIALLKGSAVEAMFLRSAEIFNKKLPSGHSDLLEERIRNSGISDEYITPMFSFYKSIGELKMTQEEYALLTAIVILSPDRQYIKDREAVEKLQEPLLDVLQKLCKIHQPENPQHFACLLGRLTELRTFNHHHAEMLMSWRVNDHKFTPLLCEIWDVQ

Bile acid receptor [2] = target: T2, Bile acid receptor; experiment: Agonist activity at human FXR expressed in human HuH7 cells by luciferase reporter gene assay; type: cell-based, Huh-7
[3] = Cytotoxicity against mouse ST-2 cells assessed as cell viability upto 5 uM incubated for 12 days by WST-8 assay; type: cell-based; conditions: 288 h
Outline: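 ST-2 mesenchymal stem cells kept 12 days in RPMI-1640 medium containing compound at 0–10 μM. Viability read by WST-8 assay and expressed relative to untreated (0 μM) cells set as 100%. Means ± S.D., n=5.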

SMILES: CC(C)c1onc(-c2c(Cl)cccc2Cl)c1COc1ccc(-c2nc3ccc(C(=O)O)cc3n2Cc2ccc(F)cc2)cc1
- Activity (Huh-7): Toxic
- Activity (HEK-293T): Toxic

SMILES: CC(C)c1onc(-c2c(Cl)cccc2Cl)c1COc1ccc(-c2nc3ccc(C(=O)O)cc3n2C)cc1
- Activity (Huh-7): Toxic
- Activity (HEK-293T): Toxic

- IC50 (Vitamin D3 receptor): > 10000 nM
SMILES: CCC(CC)n1c(-c2ccc(OCc3c(-c4c(Cl)cccc4Cl)noc3C(C)C)cc2F)nc2ccc(C(=O)O)cc21
- Activity (Huh-7): Toxic
- Activity (HEK-293T): Toxic

SMILES: CCn1c(-c2ccc(OCc3c(-c4c(Cl)cccc4Cl)noc3C(C)C)cc2)nc2ccc(C(=O)O)cc21
- Activity (Huh-7): Toxic
- Activity (HEK-293T): Toxic

SMILES: CC(C)c1onc(-c2c(Cl)cccc2Cl)c1COc1ccc(-c2nc3ccc(C(=O)O)cc3n2C2CC2)cc1
- Activity (Huh-7): Toxic
- Activity (HEK-293T): Toxic

SMILES: CC(C)c1onc(-c2c(Cl)cccc2Cl)c1COc1ccc(-c2nc3ccc(C(=O)O)cc3n2C2CCC2)cc1
- Activity (Huh-7): Toxic
- Activity (HEK-293T): Toxic

- EC50 (Bile acid receptor [1]): 24.8 nM
- EC50 (Bile acid receptor [2]): 13 nM
SMILES: CC(C)c1onc(-c2c(Cl)cccc2Cl)c1COc1ccc(-c2nc3ccc(C(=O)O)cc3n2CC(C)(C)C)cc1
- Activity (Huh-7): Toxic
- Activity (HEK-293T): Toxic

SMILES: CC(C)c1onc(-c2c(Cl)cccc2Cl)c1COc1ccc(-c2nc3ccc(C(=O)O)cc3n2C2CCCC2)cc1
- Activity (Huh-7): Toxic
- Activity (HEK-293T): Toxic

- IC50 (Vitamin D3 receptor): > 10000 nM
SMILES: CCCC(CCC)n1c(-c2ccc(OCc3c(-c4c(Cl)cccc4Cl)noc3C(C)C)cc2)nc2ccc(C(=O)O)cc21
- Activity (Huh-7): Toxic
- Activity (HEK-293T): Toxic

SMILES: CC(C)c1onc(-c2c(Cl)cccc2Cl)c1COc1ccc(-c2nc3ccc(C(=O)O)cc3n2C(C)C)cc1
- Activity (Huh-7): Toxic
- Activity (HEK-293T): Toxic

- IC50 (Vitamin D3 receptor): > 10000 nM
SMILES: CC(=O)N1CCC(n2c(-c3ccc(OCc4c(-c5c(Cl)cccc5Cl)noc4C(C)C)cc3)nc3ccc(C(=O)O)cc32)CC1
- Activity (Huh-7): Toxic
- Activity (HEK-293T): Toxic

SMILES: CC(C)c1onc(-c2c(Cl)cccc2Cl)c1COc1ccc(-c2nc3ccc(C(=O)O)cc3n2C)c(Cl)c1
- Activity (Huh-7): Toxic
- Activity (HEK-293T): Toxic

SMILES: CC(C)c1onc(-c2c(Cl)cccc2Cl)c1COc1ccc(-c2nc3ccc(C(=O)O)cc3n2C2CCCCCC2)cc1
- Activity (Huh-7): Toxic
- Activity (HEK-293T): Toxic

SMILES: CC(C)c1onc(-c2c(Cl)cccc2Cl)c1COc1ccc(-c2nc3ccc(C(=O)O)cc3n2CC2CCCCC2)c(F)c1
- Activity (Huh-7): Toxic
- Activity (HEK-293T): Toxic

SMILES: CCCn1c(-c2ccc(OCc3c(-c4c(Cl)cccc4Cl)noc3C(C)C)cc2)nc2ccc(C(=O)O)cc21
- Activity (Huh-7): Toxic
- Activity (HEK-293T): Toxic

SMILES: CC(C)c1onc(-c2c(Cl)cccc2Cl)c1COc1ccc(-c2nc3cc(C(=O)O)ccc3n2C)cc1
- Activity (Huh-7): Toxic
- Activity (HEK-293T): Toxic

- IC50 (Vitamin D3 receptor): > 10000 nM
SMILES: CC(=O)C1CCC(Cn2c(-c3ccc(OCc4c(-c5c(Cl)cccc5Cl)noc4C(C)C)cc3)nc3ccc(C(=O)O)cc32)CC1 (stereo not drawn)
- Activity (Huh-7): Toxic
- Activity (HEK-293T): Toxic

SMILES: CC(C)c1onc(-c2c(Cl)cccc2Cl)c1COc1ccc(-c2nc3ccc(C(=O)O)cc3n2CC2CC2)cc1
- Activity (Huh-7): Toxic
- Activity (HEK-293T): Toxic

SMILES: CC(C)c1onc(-c2c(Cl)cccc2Cl)c1COc1ccc(-c2nc3ccc(C(=O)O)cc3n2CC2CCCCC2)cc1
- Activity (Huh-7): Toxic
- Activity (HEK-293T): Toxic
- Activity [3]: Non-Toxic

SMILES: CC(C)c1onc(-c2c(Cl)cccc2Cl)c1COc1ccc(-c2nc3ccc(C(=O)O)cc3n2C)cc1Cl
- Activity (Huh-7): Toxic
- Activity (HEK-293T): Toxic

SMILES: CC(C)c1onc(-c2c(Cl)cccc2Cl)c1COc1ccc(-c2nc3ccc(C(=O)O)cc3n2-c2ccc(F)cc2)cc1
- Activity (Huh-7): Toxic
- Activity (HEK-293T): Toxic

- IC50 (Vitamin D3 receptor): > 10000 nM
SMILES: CC(C)c1onc(-c2c(Cl)cccc2Cl)c1COc1ccc(/C=C/c2cccc(C(=O)O)c2)c(Cl)c1

SMILES: CC(C)Cn1c(-c2ccc(OCc3c(-c4c(Cl)cccc4Cl)noc3C(C)C)cc2)nc2ccc(C(=O)O)cc21
- Activity (Huh-7): Toxic
- Activity (HEK-293T): Toxic

SMILES: CCC(CC)n1c(-c2ccc(OCc3c(-c4c(Cl)cccc4Cl)noc3C(C)C)cc2)nc2ccc(C(=O)O)cc21
- Activity (Huh-7): Toxic
- Activity (HEK-293T): Toxic
- Activity [3]: Non-Toxic

- EC50 (Bile acid receptor [1]): 21.6 nM
- EC50 (Bile acid receptor [2]): 1.6 nM
SMILES: CCC(CC)n1c(-c2ccc(OCc3c(-c4c(Cl)cccc4Cl)noc3C(C)C)cc2Cl)nc2ccc(C(=O)O)cc21
- Activity (Huh-7): Toxic
- Activity (HEK-293T): Toxic

SMILES: CC(C)c1onc(-c2c(Cl)cccc2Cl)c1COc1ccc(-c2nc3ccc(C(=O)O)cc3n2CC2CCCCC2)c(Cl)c1
- Activity (Huh-7): Toxic
- Activity (HEK-293T): Toxic

SMILES: CC(C)c1onc(-c2c(Cl)cccc2Cl)c1COc1ccc(-c2nc3ccc(C(=O)O)cc3n2C2CCCCC2)cc1
- Activity (Huh-7): Toxic
- Activity (HEK-293T): Toxic
